Measured values published in ChEMBL document CHEMBL1143725, “Alvaradoins E-N, antitumor and cytotoxic anthracenone C-glycosides from the leaves of Alvaradoa haitiensis” (J Nat Prod, 2007).
Calls of active or inactive are those of the source. The rule behind the calls is not given here.

Legend:
P388 [1] = test: Antitumor activity in P388 cells xenografted mouse at 0.4 mg/kg body weight, ip for 5 days/week relative to control; type: functional; details: route intraperitoneal
Outline: (§1)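 Mice carried murine P388 lymphocytic leukemia cells implanted intraperitoneally. Treatment was given i.p. daily, 5 days per week. Activity was expressed as % T/C, treated versus control.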

KB = test: Cytotoxicity against human KB cells; type: functional, cell-based
Outline: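 Human oral epidermoid carcinoma (KB) cells were tested following previously established protocols. EC50 values were reported in μM as mean ± SEM from three separate experiments.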

P388 [2] = test: Antitumor activity in iv dosed mouse implanted with P388 xenografts; type: functional, organism-based
Outline: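 This was a P388 murine lymphocytic leukemia model in which both the leukemia cells and the treatment were delivered intravenously.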

P388 [3] = test: Antitumor activity in P388 cells xenografted mouse at 0.2 mg/kg body weight, ip for 5 days/week relative to control; type: functional; details: route intraperitoneal; outline: as §1

Structure (SMILES) | EC50 (KB) [nM] | further results
CC(=O)O[C@H]1O[C@H]([C@@H]2c3cccc(O)c3C(=O)c3c(O)cc(C)cc32)[C@H](O)[C@@H](O)[C@H]1O [ALVARADOIN F] | 65 | Activity (P388 [1]): 115%; Activity (P388 [2]): inactive
CC[C@@]1(O)C(=O)OCc2c1cc1n(c2=O)Cc2cc3ccccc3nc2-1 [CAMPTOTHECIN] | 3.6 | –
CC(=O)O[C@H]1O[C@H]([C@]2(O)c3cccc(O)c3C(=O)c3c(O)cc(C)cc32)[C@H](O)[C@@H](O)[C@H]1O [ALVARADOIN N] | 2940 | –
CC(C)=CC(=O)O[C@@H]1[C@H](O)[C@@H](O)[C@@H]([C@@H]2c3cccc(O)c3C(=O)c3c(O)cc(C)cc32)O[C@@H]1O [ALVARADOIN K] | 270 | –
CC(=O)O[C@H]1O[C@H]([C@]2(O)c3cccc(O)c3C(=O)c3c(O)cc(C)cc32)[C@H](O)[C@@H](OC(=O)C=C(C)C)[C@H]1O [ALVARADOIN J] | 15900 | –
CC(C)=CC(=O)O[C@@H]1[C@H](O)[C@@H](O)[C@@H]([C@H]2c3cccc(O)c3C(=O)c3c(O)cc(C)cc32)O[C@@H]1O [ALVARADOIN L] | 590 | –
CC(=O)O[C@H]1O[C@H]([C@@]2(O)c3cccc(O)c3C(=O)c3c(O)cc(C)cc32)[C@H](O)[C@@H](OC(=O)C=C(C)C)[C@H]1O [ALVARADOIN I] | 12500 | –
CC(=O)O[C@@H]1O[C@@H]([C@H]2c3cccc(O)c3C(=O)c3c(O)cc(C)cc32)[C@H](O)[C@@H](OC(=O)C=C(C)C)[C@H]1O [ALVARADOIN H] | 1070 | –
CC(C)=CC(=O)O[C@@H]1[C@@H](O)[C@@H]([C@H]2c3cccc(O)c3C(=O)c3c(O)cc(C)cc32)O[C@H](O)[C@@H]1O [ALVARADOIN M] | 380 | –
Cc1cc(O)c2c(c1)C(=O)c1cccc(O)c1C2=O [CHRYSOPHANOL] | > 20000 | –
CC(=O)O[C@H]1O[C@H]([C@@H]2c3cccc(O)c3C(=O)c3c(O)cc(C)cc32)[C@H](O)[C@@H](OC(=O)C=C(C)C)[C@H]1O [ALVARADOIN G] | 650 | –
CC(=O)O[C@@H]1O[C@@H]([C@H]2c3cccc(O)c3C(=O)c3c(O)cc(C)cc32)[C@H](O)[C@@H](O)[C@H]1O [ALVARADOIN E] | 50 | Activity (P388 [3]): 125%; Activity (P388 [2]): inactive
